Measured values of several laboratories.
Protocols differ between the studies behind these lines.
Organism: Candida albicans
Observed: microbial growth
Technique: broth dilution

SMILES | strain | time | MIC
C[C@@H]1[C@H](O)[C@@H](C)/C=C/C=C/C=C/C=C/C=C/C=C/C=C/[C@H](O[C@@H]2O[C@H](C)[C@@H](O)[C@H](N)[C@@H]2O)C[C@@H]2O[C@](O)(C[C@@H](O)C[C@@H](O)[C@H](O)CC[C@@H](O)C[C@@H](O)CC(=O)O[C@H]1C)C[C@H](O)[C@H]2C(=O)O | SP3903 | 48 h | < 0.25 µM
C/C(=N\C(=N)/N=C(\C)c1c(O)c2ccccc2oc1=O)c1c(O)c2ccccc2oc1=O | – | 48 h | 31.2 µg/mL
OC(Cn1cncn1)(Cn1cncn1)c1ccc(F)cc1F | 1 | 24 h | 128 µg/mL
C[C@@H]1[C@H](O)[C@@H](C)/C=C/C=C/C=C/C=C/C=C/C=C/C=C/[C@H](O[C@@H]2O[C@H](C)[C@@H](O)[C@H](N)[C@@H]2O)C[C@@H]2O[C@](O)(C[C@@H](O)C[C@@H](O)[C@H](O)CC[C@@H](O)C[C@@H](O)CC(=O)O[C@H]1C)C[C@H](O)[C@H]2C(=O)O | ATCC10231 | 48 h | 2 µg/mL
COc1ccc(N2N=C(C(C)=O)SC2=C(C#N)C(=O)c2ccc(Nc3cnccn3)cc2)cc1 | ATCC10231 | – | 25 µg/mL
CC(=O)N1CCN(c2ccc(OCC3COC(Cn4ccnc4)(c4ccc(Cl)cc4Cl)O3)cc2)CC1 (stereo not shown) | 58288 | 48 h | 16 µM
CC(=O)N1CCN(c2ccc(OCC3COC(Cn4ccnc4)(c4ccc(Cl)cc4Cl)O3)cc2)CC1 (stereo not shown) | ATCC10231 | – | 1.95 µg/mL
CC(=O)ON=C1C=CC(=C(C#N)c2ccccc2)C=C1 | ATCC10231 | 48 h | 2 µg/mL
Cc1ccc(N=Nc2c(N)nn3c(-c4ccco4)cc(-c4ccc(OCc5ccccc5)cc4)nc23)cc1 | ATCC10231 | – | 31.3 µg/mL
OC(Cn1cncn1)(Cn1cncn1)c1ccc(F)cc1F | SP3902 | 48 h | 8 µM
COc1ccc(-n2nc(C(=O)c3ccc(Nc4cnccn4)cc3)sc2=N)cc1 | ATCC10231 | – | 50 µg/mL
C/C(=N\NC(=O)/N=C(\C)c1c(O)c2ccccc2oc1=O)c1c(O)c2ccccc2oc1=O | – | 48 h | 31.2 µg/mL
CCCCCCCCCCCC(=O)ON=C1C=CC(=C(C#N)c2ccccc2)C=C1 | ATCC10231 | 48 h | 512 µg/mL
C/C(=N\N=C(/C)c1c(O)c2ccccc2oc1=O)c1c(O)c2ccccc2oc1=O | – | 48 h | 125 µg/mL
COc1ccc(N=Nc2c(N)nn3c(-c4ccc(Cl)cc4Cl)cc(-c4ccc(OCc5ccccc5)cc4)nc23)cc1 | ATCC10231 | – | 62.5 µg/mL
C#CCON=C1C=CC(=C(C#N)c2ccccc2)C=C1 | ATCC10231 | 48 h | 32 µg/mL
O=C1/C(=C/c2ccc3ccccc3c2O)NC(=S)N1c1ccccc1 | ATCC10 ATCC10231 | – | 20 µg/mL
C/C(=N\CCNCC/N=C(\C)c1c(O)c2ccccc2oc1=O)c1c(O)c2ccccc2oc1=O | – | 48 h | 7.81 µg/mL
N=c1sc(C(=O)c2ccc(Nc3cnccn3)cc2)nn1-c1ccc([N+](=O)[O-])cc1 | ATCC10231 | – | 12.5 µg/mL
C/C(=N\CCNCCNCC/N=C(\C)c1c(O)c2ccccc2oc1=O)c1c(O)c2ccccc2oc1=O | – | 48 h | 15.6 µg/mL
N#CC(C#N)=C1SC(C(=O)c2ccc(Nc3cnccn3)cc2)=NN1c1ccccc1 | ATCC10231 | – | 100 µg/mL
C=CC(=O)ON=C1C=CC(=C(C#N)c2ccccc2)C=C1 | ATCC10231 | 48 h | 2 µg/mL
N#CC(C#N)=C1SC(C(=O)c2ccc(Nc3cnccn3)cc2)=NN1c1ccc([N+](=O)[O-])cc1 | ATCC10231 | – | 12.5 µg/mL
Nc1nn2c(-c3ccco3)cc(-c3ccc(OCc4ccccc4)cc3)nc2c1N=Nc1ccc(F)cc1 | ATCC10231 | – | 125 µg/mL
C[C@@H]1[C@H](O)[C@@H](C)/C=C/C=C/C=C/C=C/C=C/C=C/C=C/[C@H](O[C@@H]2O[C@H](C)[C@@H](O)[C@H](N)[C@@H]2O)C[C@@H]2O[C@](O)(C[C@@H](O)C[C@@H](O)[C@H](O)CC[C@@H](O)C[C@@H](O)CC(=O)O[C@H]1C)C[C@H](O)[C@H]2C(=O)O | ATCC90028 | 48 h | 0.5 µg/mL
